In ChEMBL document CHEMBL1156852, “Synthesis and biological evaluation of simple methoxylated chalcones as anticancer, anti-inflammatory and antioxidant agents” (Bioorg Med Chem, 2010):

Key:
[1] = system: THP-1; assay: Antiinflammatory activity in human THP1 cells assessed as inhibition of LPS-induced IL6 release at 1 uM preincubated for 30 mins before LPS challenge by ELISA; format: functional
Summary of the method: (§1)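 PMA-differentiated THP-1 cells grown in RPMI 1640 with 10% FBS, penicillin and streptomycin. Compounds in 0.5% DMSO were added and preincubated 30 min at 37 °C, then cells were stimulated with E. coli 0127:B8 LPS. Released cytokine was quantified with a BD Biosciences kit per the manufacturer. Percent inhibition of release was calculated versus control. Cytotoxicity was checked in parallel by CCK-8.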

[2] = system: THP-1; assay: Antiinflammatory activity in human THP1 cells assessed as inhibition of LPS-induced TNFalpha release at 1 uM preincubated for 30 mins before LPS challenge by ELISA; format: functional; summary of the method: as §1
[3] = Toxicity against […] assessed as cell growth; format: cell-based; parameters: concentration or dose not given beside the values
[4] = system: PANC-1; assay: Growth inhibition of human PANC1 cells at 10 uM after 48 hrs by propidium iodide assay; conditions: PANC-1, 48 h, read-out: GI
[5] = system: THP-1; assay: Antiinflammatory activity in human THP1 cells assessed as inhibition of LPS-induced TNFalpha release at 10 uM preincubated for 30 mins before LPS challenge by ELISA; format: functional
[6] = system: Radical scavenging activity; assay: Antioxidant activity assessed as radical DPPH scavenging activity at 1 mM/mL; format: functional
Summary of the method: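 DPPH radical scavenging by the Blois method. Compound stock solutions (1 mM) were mixed with 0.3 mM DPPH in methanol in a 3 mL total reaction and left to react at room temperature.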

[7] = system: NCI-H460; assay: Growth inhibition of human H460 cells at 10 uM after 24 hrs by propidium iodide assay; format: functional; conditions: NCI-H460, 24 h, read-out: GI
[8] = system: THP-1; assay: Antiinflammatory activity in human THP1 cells assessed as inhibition of LPS-induced IL6 release at 10 uM preincubated for 30 mins before LPS challenge by ELISA; format: functional
[9] = system: ACHN; assay: Growth inhibition of human ACHN cells at 10 uM after 48 hrs by propidium iodide assay; conditions: read-out: GI
[10] = system: HCT-116; assay: Growth inhibition of human HCT116 cells at 10 uM after 48 hrs by propidium iodide assay; conditions: HCT-116, 48 h, read-out: GI
[11] = system: Calu-1; assay: Growth inhibition of human Calu1 cells at 10 uM after 24 hrs by propidium iodide assay; format: functional; conditions: Calu-1, 24 h, read-out: GI
[12] = system: ACHN; assay: Growth inhibition of human ACHN cells at 500 nM after 48 hrs by propidium iodide assay; conditions: read-out: GI
[13] = system: NCI-H460; assay: Growth inhibition of human H460 cells at 500 nM after 48 hrs by propidium iodide assay; conditions: NCI-H460, 48 h, read-out: GI
[14] = system: Calu-1; assay: Growth inhibition of human Calu1 cells at 500 nM after 24 hrs by propidium iodide assay; format: functional; conditions: Calu-1, 24 h, read-out: GI
[15] = system: HCT-116; assay: Growth inhibition of human HCT116 cells at 500 nM after 48 hrs by propidium iodide assay; conditions: HCT-116, 48 h, read-out: GI
[16] = system: PANC-1; assay: Growth inhibition of human PANC1 cells at 500 nM after 24 hrs by propidium iodide assay; format: functional; conditions: PANC-1, 24 h, read-out: GI
[17] = system: HCT-116; assay: Growth inhibition of human HCT116 cells at 700 nM after 48 hrs by propidium iodide assay; conditions: HCT-116, 48 h, read-out: GI
[18] = system: PANC-1; assay: Growth inhibition of human PANC1 cells at 700 nM after 48 hrs by propidium iodide assay; conditions: PANC-1, 48 h, read-out: GI
[19] = system: ACHN; assay: Growth inhibition of human ACHN cells at 700 nM after 48 hrs by propidium iodide assay; conditions: read-out: GI
[20] = system: Calu-1; assay: Growth inhibition of human Calu1 cells at 700 nM after 24 hrs by propidium iodide assay; format: functional; conditions: Calu-1, 24 h, read-out: GI
[21] = system: NCI-H460; assay: Growth inhibition of human H460 cells at 700 nM after 48 hrs by propidium iodide assay; conditions: NCI-H460, 48 h, read-out: GI

SMILES | Activity [3] [%] | inhibition of growth at 10 µM [4] [%] | inhibition at 10 µM [5] [%] | Activity [6] [%] | inhibition of growth at 10 µM [7] [%] | inhibition at 10 µM [8] [%] | inhibition of growth at 10 µM [9] [%] | inhibition of growth at 10 µM [10] [%] | inhibition of growth at 10 µM [11] [%] | also measured
C[C@@H]1C[C@H]2[C@@H]3CCC4=CC(=O)C=C[C@]4(C)[C@@]3(F)[C@@H](O)C[C@]2(C)[C@@]1(O)C(=O)CO [DEXAMETHASONE] | 0 |  |  |  |  |  |  |  |  | inhibition at 1 µM [1]: 84%; inhibition at 1 µM [2]: 73%
COc1ccc(/C=C/C(=O)c2ccc(Cl)cc2)c(OC)c1 | 0 | 29 | 0 | 26.4 | 29 | 12 | 28 | 22 | 28 | 
COc1ccc(/C=C/C(=O)c2ccccc2)c(OC)c1 | 79 | 94 | 98 | 38 | 92 | 100 | 93 | 95 | 91 | 
COc1cc(/C=C/C(=O)c2ccccc2)cc(OC)c1OC | 73 | 7 | 100 | 47.2 | 15 | 100 | 33 | 0 | 7 | 
COc1cc(/C=C/C(=O)c2ccc(Cl)cc2)cc(OC)c1OC | 79 | 66 | 98 | 36.5 | 54 | 100 | 57 | 92 | 67 | 
COc1ccc(/C=C/C(=O)c2ccc(OC)cc2OC)c(OC)c1 | 35 | 43 | 2 | 31.3 | 38 | 81 | 48 | 31 | 32 | 
Nc1ccn([C@@H]2O[C@H](CO)[C@@H](O)C2(F)F)c(=O)n1 [GEMCITABINE] |  |  |  |  |  |  |  |  |  | inhibition of growth at 0.5 µM [12]: 70%; inhibition of growth at 0.5 µM [13]: 68%; inhibition of growth at 0.5 µM [14]: 70%; inhibition of growth at 0.5 µM [15]: 76%; inhibition of growth at 0.5 µM [16]: 71%
CN1CC[C@H](c2c(O)cc(O)c3c(=O)cc(-c4ccccc4Cl)oc23)[C@H](O)C1 [ALVOCIDIB] |  |  |  |  |  |  |  |  |  | inhibition of growth at 0.7 µM [17]: 71%; inhibition of growth at 0.7 µM [18]: 75%; inhibition of growth at 0.7 µM [19]: 68%; inhibition of growth at 0.7 µM [20]: 68%; inhibition of growth at 0.7 µM [21]: 84%
COc1ccc(O)c(C(C)(C)C)c1.COc1ccc(O)cc1C(C)(C)C |  |  |  | 74 |  |  |  |  |  | 
COc1ccc(C(=O)/C=C/c2ccc(OC)cc2OC)cc1 | 29 | 36 | 0 | 32.3 | 38 | 39 | 45 | 37 | 31 | 
COc1ccc(/C=C/C(=O)c2ccc(Cl)cc2Cl)c(OC)c1 | 2 | 35 | 0 | 11.3 | 29 | 6 | 35 | 26 | 30 | 
